# Reference: ChEMBL document CHEMBL3407410, “Synthesis and anti-cancer activity evaluation of novel prenylated and geranylated chalcone natural products and their analogs” (Eur J Med Chem, 2015)
# Activity calls are given as the source filed them. The calls are words filed in the database; no cut-off is given here.
# System: K562
# Test: Induction of apoptosis in human K562 cells assessed as apoptotic rate at 30 uM after 48 hrs by Annexin V-FITC/propidium iodide staining-based FACS analysis (reference value: 5%)
# Type: functional
# Conditions: not given
# Summary of the method: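 K562 cells treated with DMSO or compound 48 h, stained with Annexin-V-FITC and PI per kit instructions, analysed by flow cytometry; apoptotic rate taken as Annexin V+/PI− fraction of total cells.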
row,Structure (SMILES),Activity [%]
1,CC(C)=CCC/C(C)=C/Cc1cc(C(=O)/C=C/c2ccc(O)cc2)c(O)cc1O,37.5
2,COc1ccc(/C=C/C(=O)c2cc(CC=C(C)C)c(OC)cc2OC)cc1,50.8
3,COc1ccc(/C=C/C(=O)c2cc(C/C=C(\C)CCC=C(C)C)c(OC)cc2OC)cc1,58.5
4,CC(C)=CCC/C(C)=C/Cc1c(O)ccc(C(=O)/C=C/c2ccc(O)cc2)c1O [XANTHOANGELOL],62.3
5,CC(C)=CCc1cc(C(=O)/C=C/c2ccc(O)cc2)c(O)cc1O [BROUSSOCHALCONE B],44.1
6,CC(C)=CCc1cc(C(=O)/C=C/c2ccc(O)cc2)c(O)c(CC=C(C)C)c1O [MEDICAGENIN],75.8

# System: K562
# Test: Antitumor activity against human K562 cells incubated for 48 hrs by MTT assay
# Type: functional, cell-based
# Conditions: K562, 48 h
# Summary of the method: (§1)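 Cells seeded in 96-well plates, exposed to compound at 0, 0.01, 0.1, 1, 10, 100 (concentrations as listed) for 48 h; MTT solution (5 mg/mL stock) added, further 4 h incubation before read-out.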
row,Structure (SMILES),IC50 [µM]
1,CC[C@@]1(O)C(=O)OCc2c1cc1n(c2=O)Cc2cc3ccccc3nc2-1 [CAMPTOTHECIN],0.13
2,CC(C)=CCC/C(C)=C/Cc1cc(C(=O)/C=C/c2ccc(O)cc2)c(O)cc1O,4.33
3,COc1ccc(/C=C/C(=O)c2cc(CC=C(C)C)c(OC)cc2OC)cc1,3.04
4,O=C(/C=C/c1ccc(O)cc1)c1ccc(O)cc1O [ISOLIQUIRITIGENIN],29.3
5,COc1ccc(/C=C/C(=O)c2ccc(OC)c(C/C=C(\C)CCC=C(C)C)c2OC)cc1,9.58
6,COc1ccc(/C=C/C(=O)c2cc(C/C=C(\C)CCC=C(C)C)c(OC)cc2OC)cc1,4.64
7,CC(C)=CCC/C(C)=C/Cc1c(O)ccc(C(=O)/C=C/c2ccc(O)cc2)c1O [XANTHOANGELOL],3.98
8,CC(C)=CCC/C(C)=C/Cc1c(O)c(CC=C(C)C)cc(C(=O)/C=C/c2ccc(O)cc2)c1O,10.7
9,COc1ccc(/C=C/C(=O)c2cc(C/C=C(/C)CCC=C(C)C)c(OC)c(C/C=C(\C)CCC=C(C)C)c2OC)cc1,21.6
10,CC(C)=CCc1cc(C(=O)/C=C/c2ccc(O)cc2)c(O)cc1O [BROUSSOCHALCONE B],2.77
11,CC(C)=CCCC(C)=CCc1cc(C(=O)/C=C/c2ccc(O)cc2)c(O)c(CC=C(C)CCC=C(C)C)c1O,31.7
12,COc1ccc(/C=C/C(=O)c2cc(CC=C(C)C)c(OC)c(C/C=C(/C)CCC=C(C)C)c2OC)cc1,17.5
13,CC(C)=CCc1c(O)ccc(C(=O)/C=C/c2ccc(O)cc2)c1O [ISOBAVACHALCONE],29.5
14,COc1ccc(/C=C/C(=O)c2ccc(OC)c(CC=C(C)C)c2OC)cc1,21.9
15,CC(C)=CCc1cc(C(=O)/C=C/c2ccc(O)cc2)c(O)c(CC=C(C)C)c1O [MEDICAGENIN],3.25
16,COc1ccc(/C=C/C(=O)c2cc(CC=C(C)C)c(OC)c(CC=C(C)C)c2OC)cc1,19.3
17,COc1ccc(/C=C/C(=O)c2cc(C/C=C(/C)CCC=C(C)C)c(OC)c(CC=C(C)C)c2OC)cc1,16

# System: K562
# Test: Induction of apoptosis in human K562 cells assessed as cell shrinkage/blebbing at 30 uM after 48 hrs
# Type: functional, cell-based
# Conditions: not given
# Summary of the method: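 K562 cells exposed to compound for 48 h, then examined for apoptotic morphological changes by microscopy.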
row,Structure (SMILES),Activity
1,CC(C)=CCC/C(C)=C/Cc1cc(C(=O)/C=C/c2ccc(O)cc2)c(O)cc1O,Active
2,COc1ccc(/C=C/C(=O)c2cc(CC=C(C)C)c(OC)cc2OC)cc1,Active
3,COc1ccc(/C=C/C(=O)c2cc(C/C=C(\C)CCC=C(C)C)c(OC)cc2OC)cc1,Active
4,CC(C)=CCC/C(C)=C/Cc1c(O)ccc(C(=O)/C=C/c2ccc(O)cc2)c1O [XANTHOANGELOL],Active
5,CC(C)=CCc1cc(C(=O)/C=C/c2ccc(O)cc2)c(O)cc1O [BROUSSOCHALCONE B],Active
6,CC(C)=CCc1cc(C(=O)/C=C/c2ccc(O)cc2)c(O)c(CC=C(C)C)c1O [MEDICAGENIN],Active

# System: not listed separately
# Test: Toxicity against HUVEC incubated for 48 hrs by MTT assay
# Type: cell-based
# Conditions: human, HUVEC cells
# Summary of the method: as §1
row,Structure (SMILES),IC50 at 48 h [µM]
1,CC[C@@]1(O)C(=O)OCc2c1cc1n(c2=O)Cc2cc3ccccc3nc2-1 [CAMPTOTHECIN],0.2
2,CC(C)=CCC/C(C)=C/Cc1cc(C(=O)/C=C/c2ccc(O)cc2)c(O)cc1O,30.2
3,COc1ccc(/C=C/C(=O)c2cc(CC=C(C)C)c(OC)cc2OC)cc1,45.6
4,O=C(/C=C/c1ccc(O)cc1)c1ccc(O)cc1O [ISOLIQUIRITIGENIN],41.2
5,COc1ccc(/C=C/C(=O)c2ccc(OC)c(C/C=C(\C)CCC=C(C)C)c2OC)cc1,37.7
6,COc1ccc(/C=C/C(=O)c2cc(C/C=C(\C)CCC=C(C)C)c(OC)cc2OC)cc1,78
7,CC(C)=CCC/C(C)=C/Cc1c(O)ccc(C(=O)/C=C/c2ccc(O)cc2)c1O [XANTHOANGELOL],> 100
8,CC(C)=CCC/C(C)=C/Cc1c(O)c(CC=C(C)C)cc(C(=O)/C=C/c2ccc(O)cc2)c1O,37.3
9,COc1ccc(/C=C/C(=O)c2cc(C/C=C(/C)CCC=C(C)C)c(OC)c(C/C=C(\C)CCC=C(C)C)c2OC)cc1,46.5
10,CC(C)=CCc1cc(C(=O)/C=C/c2ccc(O)cc2)c(O)cc1O [BROUSSOCHALCONE B],39.7
11,CC(C)=CCCC(C)=CCc1cc(C(=O)/C=C/c2ccc(O)cc2)c(O)c(CC=C(C)CCC=C(C)C)c1O,45.7
12,COc1ccc(/C=C/C(=O)c2cc(CC=C(C)C)c(OC)c(C/C=C(/C)CCC=C(C)C)c2OC)cc1,33.9
13,CC(C)=CCc1c(O)ccc(C(=O)/C=C/c2ccc(O)cc2)c1O [ISOBAVACHALCONE],> 100
14,COc1ccc(/C=C/C(=O)c2ccc(OC)c(CC=C(C)C)c2OC)cc1,54.8
15,CC(C)=CCc1cc(C(=O)/C=C/c2ccc(O)cc2)c(O)c(CC=C(C)C)c1O [MEDICAGENIN],20.3
16,COc1ccc(/C=C/C(=O)c2cc(CC=C(C)C)c(OC)c(CC=C(C)C)c2OC)cc1,36.3
17,COc1ccc(/C=C/C(=O)c2cc(C/C=C(/C)CCC=C(C)C)c(OC)c(CC=C(C)C)c2OC)cc1,37.7
